The text below walks through data of PubChem BioAssay.

Test [1] is described as follows: reducers of endogenous Her2 protein level, primary screen, SKBR3 breast tumor cells, AlphaScreen, ATP viability (AID 461;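 active means Her2 level under about 52% in both replicate screens, with viability over 70% of control, limit read from the data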;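 on Her2 level: lower value means less Her2 protein in the cells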;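 on viability: percent of carrier control wells set as 100% viability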). The conditions noted are these: 18-24 h, measured here: SKBR3 viability, ATP luminescence, at 10 µM. On the technique in general: Bead proximity is the source of the signal in Alpha formats.
For test [2], the target named is Receptor tyrosine-protein kinase erbB-2 (Homo sapiens) (UniProt P04626). Described as above. The following applies: 18-24 h, at 10 µM, stronger effect = lower value.
Test [3] in a line: SK-BR-3 cell growth inhibitors, pilot screen, 24 h, human (AID 572;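 active means viability at or below 10% of carrier control in both of two separate runs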;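 further: compound exposure lasted between 18 and 24 h rather than exactly 24 h; 100% = carrier-treated control wells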). The conditions noted are these: SK-BR-3 viability, CellTiter-Glo luminescence, at 10 µM, stronger effect = lower value. Background: In ATP-based viability assays light output follows the ATP content of the culture.
Test [4] is described as follows: HUVEC growth inhibition – cell-based, human, primary screen (AID 575;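 active means viability at or below 30% in both replicate assays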;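 further: 100% = median of untreated cell wells with 0.1% DMSO on each plate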). The conditions noted are these: HUVEC proliferation, CellTiter-Glo luminescence, 72 h; at 10 µM; stronger effect = lower value. The method in brief: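 system = HUVEC primary cells | amount = 1250 cells/well | buffer or medium = supplemented EBM, 2% fetal bovine serum | dosing = single-point 10 µM, DMSO 0.1% final | times = 72 h compound incubation | detection = CTG luminescence | read-out = % viability relative to median vehicle-well signal on each plate | control set = vehicle and MePR control wells | format = collagen-coated 384-well format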

A short description of test [5]: growth inhibitors of H69AR lung tumor, primary screen, human, duplicate replicates (AID 580;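 active means viability at or under a set limit in both replicates, limit being median viability minus 3 SD, cut at about 48% in these data, passing the limit was not always enough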;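 further: 100% = mean luminescence of untreated wells and 0% = no signal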). The conditions noted are these: H69AR lung tumor cells viability, ATP luminescence, 72 h; at 10 µM; stronger effect = lower value.
A short description of test [6]: reversal of MRP1-mediated doxorubicin resistance, pilot screen, H69AR cells, doxorubicin co-treatment (AID 601;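 active means viability loss from added drug above about 55%, and viability with drug at most 40%, in both replicates, limit read from the data, passing the limit was not always enough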). The following applies: CellTiter-Glo, 72 h, at 10 µM; for differential viability (reversal): stronger effect = higher value.
A short description of test [7]: 384-well plate pilot, post-Golgi transport modulator project, inhibition of yeast transport mutant growth (AID 636; in the data active means inhibition above about 31%). The conditions noted are these: absorbance 615 nm, about 18 h, stronger effect = higher value.
Test [8] in a line: growth suppression of yeast trafficking mutant, preliminary HTS, modulators of trafficking downstream of Golgi apparatus project, 1536-format plate, OD 615 nm (AID 637). The conditions noted are these: yeast transport mutant growth, absorbance 615 nm, 18 h; stronger effect = higher value.
[9] abbreviates: H69AR cells + 2 uM doxorubicin, measured here: viability with 2 uM doxorubicin, stronger effect = lower value.
Where [10] appears, read: H69AR cells, compound alone cytotoxicity.

Each structure is given as a SMILES string. Activity calls are given as the source filed them. Unless noted, no stated cut-off is given here; in the data, active means inhibition above about 30%; inactive means the rest.

Receptor tyrosine-protein kinase erbB-2 (Homo sapiens), sequence (P04626 whole entry, looked up): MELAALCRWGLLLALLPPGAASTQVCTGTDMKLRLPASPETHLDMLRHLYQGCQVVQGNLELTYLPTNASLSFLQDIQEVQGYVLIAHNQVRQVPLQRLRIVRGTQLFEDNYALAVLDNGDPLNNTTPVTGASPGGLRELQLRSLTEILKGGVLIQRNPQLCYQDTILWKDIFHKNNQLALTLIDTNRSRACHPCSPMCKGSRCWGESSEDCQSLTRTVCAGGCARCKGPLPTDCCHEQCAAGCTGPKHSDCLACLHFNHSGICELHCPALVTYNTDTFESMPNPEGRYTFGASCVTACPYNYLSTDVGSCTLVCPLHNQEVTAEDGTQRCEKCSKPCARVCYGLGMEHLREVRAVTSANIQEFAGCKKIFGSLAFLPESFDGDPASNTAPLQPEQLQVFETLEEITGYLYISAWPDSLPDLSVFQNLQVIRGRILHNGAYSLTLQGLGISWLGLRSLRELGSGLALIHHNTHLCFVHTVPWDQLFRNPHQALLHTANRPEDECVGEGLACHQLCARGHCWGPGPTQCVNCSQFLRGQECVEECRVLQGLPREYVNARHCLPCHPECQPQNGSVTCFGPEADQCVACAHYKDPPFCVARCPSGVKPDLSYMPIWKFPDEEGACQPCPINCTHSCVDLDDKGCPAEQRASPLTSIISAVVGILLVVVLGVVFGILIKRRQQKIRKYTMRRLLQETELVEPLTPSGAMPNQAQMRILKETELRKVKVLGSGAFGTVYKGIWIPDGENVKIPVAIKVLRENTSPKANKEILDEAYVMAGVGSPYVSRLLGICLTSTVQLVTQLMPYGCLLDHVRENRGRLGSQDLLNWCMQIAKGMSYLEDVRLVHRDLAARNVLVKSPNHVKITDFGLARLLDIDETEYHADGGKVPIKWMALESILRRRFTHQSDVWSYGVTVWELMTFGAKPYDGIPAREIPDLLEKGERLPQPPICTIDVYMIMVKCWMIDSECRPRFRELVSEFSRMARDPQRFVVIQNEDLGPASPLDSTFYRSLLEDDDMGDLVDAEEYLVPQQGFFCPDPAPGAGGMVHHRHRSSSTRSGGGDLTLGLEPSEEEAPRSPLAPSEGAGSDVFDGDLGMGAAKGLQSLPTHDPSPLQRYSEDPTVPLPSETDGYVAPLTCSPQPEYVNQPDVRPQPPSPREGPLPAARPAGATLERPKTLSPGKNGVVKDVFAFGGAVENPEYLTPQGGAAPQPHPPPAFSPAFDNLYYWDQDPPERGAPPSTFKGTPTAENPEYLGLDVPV

Consider `Cc1cnn(Cc2ccccc2)c1N`, for which the viability – broadly, a read-out of living cells in per cent, often relative to untreated cells – in test [1] was 115%; in test [3], 115% (inactive); in test [4], 84.3% (inactive); in test [5] it was 88.7% (inactive); in test [6] (setting [9]), 77.6%; in test [6] (setting [10]) it was 88.7%. In test [2], the Her2 level is 73.5% (inactive). The differential viability (reversal) in test [6] (H69AR cells + 2 uM doxorubicin) was 11.2% (inactive). In addition, the inhibition (as a rule, the drop in the measured response relative to a control, in per cent) in test [7] is -6.08% (inactive); in test [8], 4.76% (inactive).

Regarding `COc1ccc(OC)c(C(=O)COC(=O)c2cc(C)oc2C)c1`, the viability in test [1] is 112%; in test [3] it was 112% (inactive); in test [4], 62.9% (inactive); in test [5] it was 92.7% (inactive); in test [6] (setting [9]), 87.9%; in test [6] (setting [10]), 92.7%. Besides, in test [2], the Her2 level was 71% (inactive). Moreover, the differential viability (reversal) in test [6] (H69AR cells + 2 uM doxorubicin) is 4.87% (inactive). Besides, the inhibition in test [7] is -7.33% (inactive); in test [8], -4.92% (inactive).

For the molecule `CN(C)c1ccc2c(c1)OC(N)=C(C#N)C2c1cccc(F)c1` (stereo not given), the viability is 92% in test [1]; 92% (inactive) in test [3]; 17.2% (active) in test [4]; 34.7% (active) in test [5]; 75.7% in test [6] (setting [9]); 34.7% in test [6] (setting [10]). Also, in test [2], the Her2 level was 90.5% (inactive). The differential viability (reversal) in test [6] (H69AR cells + 2 uM doxorubicin) is -41% (inactive). Besides, the values for the inhibition in test [7] and in test [8] were -3.24% (inactive) and 4.75% (inactive), respectively.

As to `Cn1c(=O)c2c(nc(NCCCO)n2CCc2ccccc2)n(C)c1=O`, the viability in test [1] is 94%; in test [3], 94% (inactive); in test [4], 93.7% (inactive); in test [5], 87.1% (inactive); in test [6] (setting [9]) it was 89.4%; in test [6] (setting [10]) it was 87.1%. The Her2 level in test [2] was 138% (inactive). The differential viability (reversal) in test [6] (H69AR cells + 2 uM doxorubicin) was -2.35% (inactive). Further, the figures for the inhibition in test [7] and in test [8] were 5.45% (inactive) and -2.83% (inactive), respectively.

Consider `O=C(Oc1cccc2cccnc12)c1cccc(-n2cnnn2)c1`, for which the viability in test [1] was 104%; in test [3], 104% (inactive); in test [4], 60.3% (inactive); in test [5] it was 91.9% (inactive); in test [6] (setting [9]) it was 76.8%; in test [6] (setting [10]) it was 91.9%. In addition, the Her2 level in test [2] is 82% (inactive). Further, in test [6] (H69AR cells + 2 uM doxorubicin), the differential viability (reversal) is 15.1% (inactive). Also, the results for the inhibition in test [7] and in test [8] were -2.53% (inactive) and 5.97% (inactive), respectively.

Regarding `Cc1cccc(Nc2nc(N)nc(CN3CCC(C(N)=O)CC3)n2)c1C`, the viability was 89% in test [1]; 89% (inactive) in test [3]; 105% (inactive) in test [4]; 98.1% (inactive) in test [5]; 85.2% in test [6] (setting [9]); 98.1% in test [6] (setting [10]). Besides, the Her2 level in test [2] is 89% (inactive). The differential viability (reversal) in test [6] (H69AR cells + 2 uM doxorubicin) is 12.8% (inactive). Further, the figures for the inhibition in test [7] and in test [8] were -5.58% (inactive) and -3.49% (inactive), respectively.

In the case of `CCN(CCCNC(=O)C1CCN(S(=O)(=O)c2cccc3nonc23)CC1)Cc1ccccc1`, the viability in test [1] was 89%; in test [3], 89% (inactive); in test [4] it was 103% (inactive); in test [5], 92.9% (inactive); in test [6] (setting [9]) it was 81.8%; in test [6] (setting [10]), 92.9%. In addition, the Her2 level in test [2] is 90% (inactive). The differential viability (reversal) in test [6] (H69AR cells + 2 uM doxorubicin) was 11.1% (inactive). In addition, the inhibition in test [7] was -5.39% (inactive); in test [8] it was 2.5% (inactive).

For the molecule `CCOC(=O)CSc1nnc(-c2cccnc2)n1Cc1ccccc1`, the viability in test [1] is 91.5%; in test [3], 91.5% (inactive); in test [4], 106% (inactive); in test [5] it was 96.4% (inactive); in test [6] (setting [9]), 96.2%; in test [6] (setting [10]), 96.4%. For the same molecule, the Her2 level in test [2] was 108% (inactive). The differential viability (reversal) in test [6] (H69AR cells + 2 uM doxorubicin) is 0.125% (inactive). Moreover, the values for the inhibition in test [7] and in test [8] were 1.45% (inactive) and -12.3% (inactive), respectively.

With `O=C(OCc1cc2ccccc2[nH]c1=O)c1ccncc1`, the viability is 90.5% in test [1]; 90.5% (inactive) in test [3]; 76.4% (inactive) in test [4]; 79.2% (inactive) in test [5]; 89.7% in test [6] (setting [9]); 79.2% in test [6] (setting [10]). The Her2 level in test [2] is 89% (inactive). Moreover, the differential viability (reversal) in test [6] (H69AR cells + 2 uM doxorubicin) is -10.5% (inactive). Besides, the inhibition in test [7] was -4.34% (inactive); in test [8] it was -2.74% (inactive).

As to `COCCn1c(SCC(=O)Nc2nnc(C)s2)nnc1-c1c[nH]c2ccccc12`, the viability in test [1] was 104%; in test [3], 104% (inactive); in test [4], 111% (inactive); in test [5], 103% (inactive); in test [6] (setting [9]), 88.6%; in test [6] (setting [10]), 103%. For the same molecule, in test [2], the Her2 level is 84% (inactive). In test [6] (H69AR cells + 2 uM doxorubicin), the differential viability (reversal) is 14.8% (inactive). Besides, the inhibition in test [7] is -1.71% (inactive); in test [8], -6% (inactive).

In the case of `COc1ccccc1C1CC(c2ccc(C)cc2)Nc2ncnn21` (stereo not given), the viability is 107% in test [1]; 107% (inactive) in test [3]; 108% (inactive) in test [4]; 102% (inactive) in test [5]; 118% in test [6] (setting [9]); 102% in test [6] (setting [10]). Further, the Her2 level in test [2] was 116% (inactive). Further, the differential viability (reversal) in test [6] (H69AR cells + 2 uM doxorubicin) was -16% (inactive). The values for the inhibition in test [7] and in test [8] were 4.67% (inactive) and -3.17% (inactive), respectively.

`Cc1ccc(S(=O)(=O)NCC2CCC(C(=O)NCCCN3CCOCC3)CC2)cc1` (stereo not given): the viability in test [1] is 89.5%; in test [3] it was 89.5% (inactive); in test [4], 92.7% (inactive); in test [5], 88.6% (inactive); in test [6] (setting [9]), 96.6%; in test [6] (setting [10]) it was 88.6%. For the same molecule, in test [2], the Her2 level is 93% (inactive). Moreover, the differential viability (reversal) in test [6] (H69AR cells + 2 uM doxorubicin) was -8.07% (inactive). Moreover, the inhibition in test [7] is -0.53% (inactive); in test [8] it was 24.9% (inactive).

As to `O=C(OC1CCOC1=O)c1ccc2ccccc2n1` (stereo not given), the viability in test [1] is 98.5%; in test [3], 98.5% (inactive); in test [4], 101% (inactive); in test [5], 102% (inactive); in test [6] (setting [9]), 93.4%; in test [6] (setting [10]), 102%. The Her2 level in test [2] is 85% (inactive). The differential viability (reversal) in test [6] (H69AR cells + 2 uM doxorubicin) is 9.04% (inactive). Moreover, the inhibition is -6.93% (inactive) in test [7] and 1.75% (inactive) in test [8].

Consider `Cc1sc2ncn3ncnc3c2c1C`, for which the viability in test [1] was 91%; in test [3], 91% (inactive); in test [4] it was 50.7% (inactive); in test [5] it was 90.5% (inactive); in test [6] (setting [9]), 99.2%; in test [6] (setting [10]), 90.5%. In test [2], the Her2 level was 96.5% (inactive). Moreover, the differential viability (reversal) in test [6] (H69AR cells + 2 uM doxorubicin) is -8.71% (inactive). Besides, the inhibition was 6.13% (inactive) in test [7] and 4.26% (inactive) in test [8].
